The source made the active and inactive calls.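 How the source made its calls: active means current rise at least 3 SD above the untreated control mean in each of two repeat wells; inactive means the rest.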
target: Potassium voltage-gated channel subfamily KQT member 1 (Homo sapiens) (UniProt P51787); assay: KCNQ1 channel current potentiators, confirmation, orthogonal assay for KCNQ1 potentiator project, IonWorks patch clamp, KCNQ1-CHO cells (AID 493184); conditions: automated patch clamp current, at 10 µM
How it was run: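 Assay system – CHO cells carrying KCNQ1 · Medium – pH 7.4 external bath · Probe or stimulus – depolarizing pulse to +40 mV from -90 mV · Compound dosing – one dose, 10 µM final · Measured by – automated perforated-patch electrophysiology · Measure – % potentiation of steady-state current relative to pre-compound · Repeats – two replicates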

Sequence of Potassium voltage-gated channel subfamily KQT member 1 (Homo sapiens) (P51787 whole entry, looked up): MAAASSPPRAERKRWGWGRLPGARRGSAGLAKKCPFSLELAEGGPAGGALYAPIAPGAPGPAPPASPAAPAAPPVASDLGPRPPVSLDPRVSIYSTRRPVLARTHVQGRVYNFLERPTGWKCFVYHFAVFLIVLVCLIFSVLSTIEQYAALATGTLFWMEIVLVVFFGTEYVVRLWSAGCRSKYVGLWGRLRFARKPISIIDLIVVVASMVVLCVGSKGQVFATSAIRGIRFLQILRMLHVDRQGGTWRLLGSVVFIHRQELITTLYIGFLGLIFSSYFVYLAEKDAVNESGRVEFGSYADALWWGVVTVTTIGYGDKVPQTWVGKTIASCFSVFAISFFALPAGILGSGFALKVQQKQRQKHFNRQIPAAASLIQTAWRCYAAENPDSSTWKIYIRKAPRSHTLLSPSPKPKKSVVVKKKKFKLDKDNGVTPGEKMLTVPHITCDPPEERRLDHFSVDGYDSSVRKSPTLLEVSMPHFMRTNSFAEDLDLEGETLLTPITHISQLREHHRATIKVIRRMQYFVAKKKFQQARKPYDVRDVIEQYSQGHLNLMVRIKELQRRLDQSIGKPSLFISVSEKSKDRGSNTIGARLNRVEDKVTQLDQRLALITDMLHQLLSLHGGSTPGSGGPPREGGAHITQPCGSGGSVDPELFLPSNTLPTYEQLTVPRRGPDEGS

outcome, inactive:
Cc1ccc(OCC(=O)NNC(=S)NC(=O)c2cccs2)c(C)c1
Cc1ccc(-c2nc3c(Cl)cc(Cl)cc3c(=O)n2O)cc1
O=C(CN1C2=NCCCN2c2ccccc21)c1ccc2c(c1)OCO2
CCOc1ccccc1C1CC(=O)Nc2cc3c(cc21)OCCO3 (centres undefined)
CCOc1ccc(C2C(C#N)=C(N)N(c3sc4c(c3C#N)CCCC4)C3=C2C(=O)CCC3)cc1 (centres undefined)
COc1ccc(NC(=S)NC(=O)c2ccccc2Cl)cc1
S=c1[nH]nc(-c2cccs2)n1/N=C/c1c(Cl)cccc1Cl
S=c1[nH]nc(-c2ccc(Cl)cc2)n1/N=C/C=C/c1ccco1
CCn1c(SCC(=O)NC(=O)NCc2ccco2)nc2sc(C)c(C)c2c1=O
O=c1[nH]cc(-c2ccccc2)c(=O)[nH]1
O=C(C1CCCCC1)N(CCN1CCCC1)c1nc2ccccc2s1
CN(C(=O)c1cc(COc2c(F)cccc2F)on1)C1CCOC1 (centres undefined)
CCOC(=O)c1ccc(Nc2nc(N3CCOCC3)nc(N3CCOCC3)n2)cc1
CC(C)c1ccc(/C=C2\SC(N3CCOCC3)=NC2=O)cc1
CCC(O)(CC)C(=O)NN(C(=O)CCl)c1ccccc1
CCCC(=O)Nc1ccc(S(=O)(=O)N2CCC(c3nc4ccccc4[nH]3)CC2)cc1
O=C1CC(c2cccs2)Cc2nc(NC(=O)C3CC3)ncc21 (centres undefined)
O=C1/C(=C/c2cccc(F)c2)SC(=S)N1NS(=O)(=O)c1ccccc1
N#C/C=C1/NC(=O)c2ccccc2S1
O=C(Nc1cc([N+](=O)[O-])ccc1N1CCCC1)c1cccs1
O=C(Nc1nc(=O)c2ccccc2s1)c1ccc(F)cc1
O=C(NCc1ccccn1)c1ccc(COc2ccc(Cl)cc2)o1
C/C(=N\NC(=O)c1cccc(F)c1)c1ccc(Br)s1
N#C/C(=C/c1cn(-c2ccccc2)nc1-c1cccc(S(=O)(=O)N2CCOCC2)c1)C(=O)NCc1ccco1
CCCN(C(=O)c1cn(-c2ccccc2)nc1-c1ccc(OC)cc1)C1CCS(=O)(=O)C1 (centres undefined)
S=c1nc[nH]c2c1cnn2-c1ccccc1
CCCOc1ccc(-c2c(=O)n(O)c3ccccc3[n+]2[O-])cc1
CCOC(=O)c1oc2c(CN3CCCCC3C)c(O)ccc2c(=O)c1-c1ccc(OC)c(OC)c1 (centres undefined)
Oc1c(N=NC(=S)Nc2ccccc2F)c2ccccc2n1Cc1ccccc1Cl
S=c1[nH]cc(Cc2ccccc2)s1
CCN(CC)C(=S)NC(=O)c1ccc(OC)c(Br)c1
O=C(c1ccc(COc2ccc(Cl)cc2)o1)N1CCN(Cc2ccc3c(c2)OCO3)CC1
COc1ccc(C(=O)O/N=C(\N)c2ccccc2Cl)cc1OC
O=C(C1CCCCC1)N1CCCC(c2nc3c(nnn3Cc3ccccc3)c(=O)[nH]2)C1 (centres undefined)
CC(=O)CC1(OC(C)=O)C(=O)N(C)c2ccccc21 (centres undefined)
C=CCN(c1ccccc1)S(=O)(=O)c1cccc(C(=O)Nc2cccc(C)n2)c1
O=C(CC(=O)c1ccccc1O)c1cccc(F)c1
CCC(C(=O)OCC(=O)NC(=O)NC(C)(C)C)c1ccccc1 (centres undefined)
Cc1ccc(Cl)cc1NC(=S)N/N=C/c1cccc2ccccc12
